Laboratory results reported in ChEMBL document CHEMBL3769366, “Novel tricyclic pyrazolo[1,5-d][1,4]benzoxazepin-5(6H)-one: Design, synthesis, model and use as hMAO-B inhibitors” (Bioorg Med Chem, 2016).

Columns and labels:
[1] = target: T1, Amine oxidase [flavin-containing] B (Homo sapiens, UniProt P27338); test: (§1) Inhibition of recombinant human microsomal MAO-B expressed in baculovirus-infected insect cells using p-tyramine as substrate assessed as H2O2 production pretreated for 15 mins followed by addition of Amplex Red, horseradish peroxidase and substrate measured for 15 mins by fluorimetric method; assay type: cell-based
T1 sequence (P27338 whole entry): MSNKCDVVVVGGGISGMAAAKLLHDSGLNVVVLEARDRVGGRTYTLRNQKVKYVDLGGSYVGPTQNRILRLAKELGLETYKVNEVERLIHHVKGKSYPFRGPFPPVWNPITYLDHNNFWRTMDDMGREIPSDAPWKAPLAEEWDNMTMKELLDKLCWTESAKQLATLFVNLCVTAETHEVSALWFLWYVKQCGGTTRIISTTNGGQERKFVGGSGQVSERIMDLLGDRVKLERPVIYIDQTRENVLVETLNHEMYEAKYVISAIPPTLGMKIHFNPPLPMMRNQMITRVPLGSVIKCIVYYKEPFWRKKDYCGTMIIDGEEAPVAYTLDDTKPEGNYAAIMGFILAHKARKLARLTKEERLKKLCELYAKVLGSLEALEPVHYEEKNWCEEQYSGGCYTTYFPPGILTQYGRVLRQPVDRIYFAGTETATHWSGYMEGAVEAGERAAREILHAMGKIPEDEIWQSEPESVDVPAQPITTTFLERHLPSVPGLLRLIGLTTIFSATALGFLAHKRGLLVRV

[2] = target: T2, Amine oxidase [flavin-containing] A (Homo sapiens, UniProt P21397); test: (§2) Inhibition of recombinant human microsomal MAO-A expressed in baculovirus-infected insect cells using p-tyramine as substrate assessed as H2O2 production pretreated for 15 mins followed by addition of Amplex Red, horseradish peroxidase and substrate measured for 15 mins by fluorimetric method
T2 sequence (P21397 whole entry): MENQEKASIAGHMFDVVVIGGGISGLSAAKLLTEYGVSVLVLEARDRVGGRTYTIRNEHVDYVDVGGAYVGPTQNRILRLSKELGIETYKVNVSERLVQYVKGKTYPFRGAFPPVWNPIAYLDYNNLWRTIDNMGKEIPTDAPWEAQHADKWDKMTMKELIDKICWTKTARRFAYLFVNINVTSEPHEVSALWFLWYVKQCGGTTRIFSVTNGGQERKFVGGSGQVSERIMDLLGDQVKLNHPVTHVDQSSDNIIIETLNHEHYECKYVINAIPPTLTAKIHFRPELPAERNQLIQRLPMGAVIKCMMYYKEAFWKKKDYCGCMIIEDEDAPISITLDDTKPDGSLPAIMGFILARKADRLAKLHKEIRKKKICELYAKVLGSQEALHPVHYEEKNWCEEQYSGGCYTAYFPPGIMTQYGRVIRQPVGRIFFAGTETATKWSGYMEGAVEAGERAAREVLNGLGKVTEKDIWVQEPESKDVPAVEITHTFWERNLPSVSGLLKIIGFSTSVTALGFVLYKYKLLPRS

Homo sapiens = species on record: Homo sapiens; test: Selectivity index, ratio of IC50 for recombinant human microsomal MAO-A to recombinant human microsomal MAO-B
[3] = target: T2, Amine oxidase [flavin-containing] A; test: as §2, with “production at 60 uM” for “production”; settings: 0.25 h
In short: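 Human MAO-A from microsomes of insect cells infected with recombinant baculovirus, 1.1 µg protein, adjusted to a rate of 165 pmol p-tyramine/min. Inhibitors in 0.05 M sodium phosphate pH 7.4, preincubated 15 min at 37 °C. Reaction started with 200 µM Amplex Red, 1 U/mL HRP and 1 mM p-tyramine. H2O2-derived resorufin fluorescence (ex 545/em 590 nm) read over 15 min at 37 °C, linear phase.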

[4] = target: T1, Amine oxidase [flavin-containing] B; test: as §1, with “production at 60 uM” for “production”; settings: 0.25 h

Cc1ccc(C2=NN3C(=O)COc4ccc(Cl)cc4C3C2)cc1 (stereo not given)
IC50 [1]: 1630 nM
IC50 [2]: 3900 nM
Ratio IC50 (Homo sapiens): 2.4

CC1Oc2ccccc2C2CC(c3ccc(Cl)cc3)=NN2C1=O (stereo not given)
IC50 [1]: 452 nM
Ratio IC50 (Homo sapiens): 133
inhibition (INH) [3]: Not Active

O=C1COc2ccc(Cl)cc2C2CC(c3ccc(Cl)cc3)=NN12 (stereo not given)
IC50 [1]: 504 nM
IC50 [2]: 4710 nM
Ratio IC50 (Homo sapiens): 9.3

O=C1COc2ccc(Cl)cc2C2CC(c3ccccc3)=NN12 (stereo not given)
IC50 [1]: 2570 nM
Ratio IC50 (Homo sapiens): 23.4
inhibition (INH) [3]: Not Active

CC(C)c1ccc(C2=NN3C(=O)COc4ccccc4C3C2)cc1 (stereo not given)
IC50 [1]: 3520 nM
Ratio IC50 (Homo sapiens): 17
inhibition (INH) [3]: Not Active

O=C1COc2ccccc2C2CC(c3ccccc3)=NN12 (stereo not given)
IC50 [1]: 2880 nM
IC50 [2]: 2190 nM
Ratio IC50 (Homo sapiens): 0.8

O=C1COc2ccccc2C2CC(c3ccc(Cl)cc3)=NN12 (stereo not given)
INH [4]: Not Active
IC50 [2]: 53300 nM
Ratio IC50 (Homo sapiens): 0.9

Cc1ccc(C2=NN3C(=O)C(C)Oc4ccccc4C3C2)cc1 (stereo not given)
IC50 [1]: 45200 nM
Ratio IC50 (Homo sapiens): 1.3
inhibition (INH) [3]: Not Active

CC1Oc2ccccc2C2CC(c3ccccc3)=NN2C1=O (stereo not given)
IC50 [1]: 34700 nM
Ratio IC50 (Homo sapiens): 1.7
inhibition (INH) [3]: Not Active

COc1ccc(C2=NN3C(=O)C(C)Oc4ccccc4C3C2)cc1 (stereo not given)
INH [4]: Not Active
inhibition (INH) [3]: Not Active

CC1Oc2ccccc2C2CC(c3ccc(F)cc3)=NN2C1=O (stereo not given)
IC50 [1]: 221 nM
Ratio IC50 (Homo sapiens): 271
inhibition (INH) [3]: Not Active

COc1ccc(C2=NN3C(=O)COc4ccc(Cl)cc4C3C2)cc1 (stereo not given)
IC50 [1]: 2720 nM
Ratio IC50 (Homo sapiens): 22
inhibition (INH) [3]: Not Active

COc1ccc(C2=NN3C(=O)COc4ccccc4C3C2)cc1 (stereo not given)
INH [4]: Not Active
inhibition (INH) [3]: Not Active

COc1ccc(C2=NN3C(=O)COc4c(Br)cc(Br)cc4C3C2)cc1 (stereo not given)
IC50 [1]: 467 nM
IC50 [2]: 4760 nM
Ratio IC50 (Homo sapiens): 10.2

CC1Oc2ccccc2C2CC(c3ccccc3Cl)=NN2C1=O (stereo not given)
IC50 [1]: 348 nM
IC50 [2]: 4050 nM
Ratio IC50 (Homo sapiens): 11.7

C#CCN(C)[C@H](C)Cc1ccccc1 [SELEGILINE]
inhibition (INH) [3]: Not Active

Cc1ccccc1C1=NN2C(=O)COc3ccccc3C2C1 (stereo not given)
INH [4]: Not Active
inhibition (INH) [3]: Not Active

Cc1ccc(C2=NN3C(=O)COc4ccccc4C3C2)cc1 (stereo not given)
INH [4]: Not Active
inhibition (INH) [3]: Not Active

O=C1COc2ccc(Cl)cc2C2CC(c3ccccc3F)=NN12 (stereo not given)
IC50 [1]: 584 nM
Ratio IC50 (Homo sapiens): 103
inhibition (INH) [3]: Not Active

O=C1COc2ccccc2C2CC(c3ccccc3Cl)=NN12 (stereo not given)
IC50 [1]: 1320 nM
IC50 [2]: 55700 nM
Ratio IC50 (Homo sapiens): 42.1

O=C1COc2ccc(Cl)cc2C2CC(c3ccc(F)cc3)=NN12 (stereo not given)
IC50 [1]: 242 nM
IC50 [2]: 4650 nM
Ratio IC50 (Homo sapiens): 19.2

O=C1COc2ccccc2C2CC(c3ccc(F)cc3)=NN12 (stereo not given)
IC50 [1]: 1780 nM
Ratio IC50 (Homo sapiens): 33.7
inhibition (INH) [3]: Not Active
